Calls of active or inactive are those of the source. The rule behind the calls is not given here.
Tests used:
[1] = tested on: MCF7; assay: Cytotoxicity against human MCF7 cells assessed as reduction in cell viability incubated for 24 hrs by MTT assay; assay type: functional, cell-based; conditions: MCF7, 24 h
In short: (§1)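 MTT viability: cells seeded at 1 × 10^4/well, grown 24 h, then exposed to a concentration range of compound for 24 h. MTT (5 mg/mL stock) added for 3 h, formazan dissolved in DMSO, absorbance read at 540 nm.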

[2] = tested on: PC-3; assay: Cytotoxicity against human PC-3 cells assessed as reduction in cell viability incubated for 24 hrs by MTT assay; assay type: functional, cell-based; conditions: PC-3, 24 h; in short: as §1
[3] = tested on: MDA-MB-231; assay: Cytotoxicity against human MDA-MB-231 cells assessed as reduction in cell viability incubated for 24 hrs by MTT assay; assay type: functional, cell-based; conditions: MDA-MB-231, 24 h; in short: as §1
[4] = tested on: HEK293; assay: Cytotoxicity against human HEK293 cells assessed as reduction in cell viability incubated for 24 hrs by MTT assay; assay type: cell-based; conditions: HEK293, 24 h; in short: as §1
[5] = target: Tubulin (Homo sapiens) (UniProt P68371+Q9H4B7+P0DPH7+P68366+Q13509+Q71U36+P04350+Q3ZCM7+P07437+P68363+Q9BQE3+Q6PEY2+Q13885+Q9BVA1+Q9BUF5); assay: Induction of tubulin polymerization (unknown origin) at 10 uM incubated for 1 hr by spectrometric analysis; assay type: protein-complex assay

SMILES | IC50 [1] [µM] | IC50 [2] [µM] | IC50 [3] [µM] | IC50 [4] [µM] | Activity [5]
COc1ccc(Cc2c(-c3cc(OC)c(OC)c(OC)c3)n(Cc3ccc(OC)cc3)c3ccc(OC)cc23)cc1 | > 30 | > 30 | > 30 |  | 
COc1ccc2c(c1)cc(-c1cc(OC)c(OC)c(OC)c1)n2Cc1ccc(OC(C)CN(C)C)cc1 (stereo unspecified) | 14.7 | 13.3 | 10.6 |  | 
COc1ccc2c(c1)cc(-c1cc(OC)c(OC)c(OC)c1)n2Cc1ccccc1 | > 30 | > 30 | > 30 |  | 
COc1ccc2c(c1)cc(-c1cc(OC)c(OC)c(OC)c1)n2Cc1ccc(OCCN(C)C)cc1 | 6.67 | 6.87 | 7.84 |  | 
CC/C(=C(\c1ccccc1)c1ccc(OCCN(C)C)cc1)c1ccccc1 [TAMOXIFEN] | 8.42 | 15.8 |  | 22.4 | 
COc1ccc2[nH]c(-c3cc(OC)c(OC)c(OC)c3)cc2c1 | > 30 | > 30 | > 30 |  | 
CCOC(=O)COc1ccc(Cn2c(-c3cc(OC)c(OC)c(OC)c3)cc3cc(OC)ccc32)cc1 | > 30 | > 30 | > 30 |  | 
COc1ccc2c(c1)cc(-c1cc(OC)c(OC)c(OC)c1)n2Cc1ccc(OCc2ccccc2)cc1 | > 30 | > 30 | > 30 |  | 
COc1ccc2c(c1)c(Cc1ccccc1)c(-c1cc(OC)c(OC)c(OC)c1)n2Cc1ccccc1 | > 30 | > 30 | > 30 |  | 
COc1ccc2c(c1)c(Cc1ccc(O)cc1)c(-c1cc(OC)c(OC)c(OC)c1)n2Cc1ccc(O)cc1 | > 30 | > 30 | > 30 |  | 
COc1ccc2c(c1)cc(-c1cc(OC)c(OC)c(OC)c1)n2Cc1ccc(OCCN2CCCCC2)cc1 | 21.6 | 21.8 | > 30 |  | 
COc1ccc2c(c1)c(Cc1ccc(OCc3ccccc3)cc1)c(-c1cc(OC)c(OC)c(OC)c1)n2Cc1ccc(OCc2ccccc2)cc1 | > 30 | > 30 | > 30 |  | 
COc1ccc2c(c1)cc(-c1cc(OC)c(OC)c(OC)c1)n2Cc1ccc(OCCN2CCCC2)cc1 | 5.08 | 6.03 | 12.4 |  | 
COc1ccc2c(c1)cc(-c1cc(OC)c(OC)c(OC)c1)n2Cc1ccc(O)cc1 | > 30 | > 30 | 17.3 |  | 
COc1ccc(Cn2c(-c3cc(OC)c(OC)c(OC)c3)cc3cc(OC)ccc32)cc1 | > 30 | > 30 | > 30 |  | 
COc1ccc2c(c1)c(Cc1ccc(OCCN3CCCC3)cc1)c(-c1cc(OC)c(OC)c(OC)c1)n2Cc1ccc(OCCN2CCCC2)cc1 | 4.25 | 7.48 | 9.45 |  | 
CC(=O)O[C@H]1C(=O)[C@@]2(C)[C@H]([C@H](OC(=O)c3ccccc3)[C@]3(O)C[C@H](OC(=O)[C@H](O)[C@@H](NC(=O)c4ccccc4)c4ccccc4)C(C)=C1C3(C)C)[C@]1(OC(C)=O)CO[C@@H]1C[C@@H]2O [PACLITAXEL] | 0.48 | 2.6 | 1.6 | 5.8 | Active
CCN(CC)CCOc1ccc(Cn2c(-c3cc(OC)c(OC)c(OC)c3)cc3cc(OC)ccc32)cc1 | 29.8 | 15 | 13.2 |  | 

Source: ChEMBL document CHEMBL4811308, “Design, synthesis and broad spectrum antibreast cancer activity of diarylindoles via induction of apoptosis in aggressive breast cancer cells” (Bioorg Med Chem, 2021)
